Data reported in ChEMBL document CHEMBL1126774, “Synthesis and antiviral activity of novel 5-(1-azido-2-haloethyl) and 5-(1-azido-, amino-, or methoxyethyl) analogs of 2'-deoxyuridine” (J Med Chem, 1993).

Key:
[1] = Inhibitory concentration of the drug against the cytopathic effect for E-377 strain of herpes simplex virus-1 (HSV-1) in human HFF cells; format: functional, cell-based
Outline: (§1)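 HFF CPE assay: low-passage cells seeded 24 h before in MEM + 10% FBS, switched to MEM + 2% FBS. Drug added in triplicate, serially diluted 1:5, plus HSV-1 or HSV-2 at 1000 PFU/well; 3 days at 37 °C in CO2. Staining with 0.1% crystal violet, read at 620 nm. Value is concentration (µM) reducing CPE by 50%.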

Homo sapiens [2] = species on record: Homo sapiens; assay: Concentration of the drug required to reduce the uptake of neural red stain by uninfected cell monolayers (HFF); format: functional
Outline: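 HFF cells plated 24 h before assay at 2.5×10^4 cells/well; drug added in 1:5 serial dilution, incubated 7 days at 37 °C in CO2; 0.01% neutral red in DPBS 1 h, washed, dye extracted with 50% EtOH/1% acetic acid, OD 550 nm; value is concentration (µM) reducing uptake to 50% of untreated uninfected controls.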

[3] = Inhibitory concentration of the drug against the cytopathic effect for MS strain of herpes simplex virus-2 (HSV-2) in human HFF cells; format: functional, cell-based; outline: as §1
[4] = Inhibitory concentration of the drug against the cytopathic effect for ellen strain of […] in human HFF cells; format: functional, cell-based
Homo sapiens [5] = species on record: Homo sapiens; assay: Concentration of the drug required to reduce the proliferation of human foreskin fibroblast cells; format: functional
Outline: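 HFF cells seeded 24 h before in MEM + 10% FBS; drugs serially diluted 1:5 in MEM + 10% FBS over 100 µg/mL to 0.03 µg/mL, 72 h at 37 °C in CO2; cells trypsinized and counted on a Coulter counter; value is concentration (µM) reducing proliferation to 50% of untreated controls.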

[6] = system: Human cytomegalovirus (Human herpesvirus 5); assay: Inhibitory concentration of the drug against the cytopathic effect for AD169 strain of human cytomegalovirus (HCMV) in human HFF cells
Raji = assay: Inhibitory concentration of the drug against the antigen production against P3HR-1 strain of epstein barr virus-2 (EBV) in Raji cells; format: functional, cell-based; settings: Homo sapiens
Outline: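 Raji cells infected with EBV P3HR-1; drug added after adsorption (45 min, 37 °C) and washing, then 2 days in complete medium. Cells counted, smears stained with monoclonal antibodies to early antigen components and VCA plus fluorescent detection; positive cells counted. Value is concentration (µM) reducing antigen production to 50% of untreated infected controls.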

Row | SMILES | EC50 [1] [µM] | EC50 [3] [µM] | EC50 [4] [µM] | EC50 [6] [µM] | EC50 (Raji) [µM] | IC50 (Homo sapiens [2]) [µM] | IC50 (Homo sapiens [5]) [µM]
1 | [N-]=[N+]=NC(CI)c1cn([C@H]2C[C@H](O)[C@@H](CO)O2)c(=O)[nH]c1=O (stereo partly specified) | 0.5 | 13.2 | 12.3 | > 118 | 4 | > 118 | 76
2 | [N-]=[N+]=NC(CCl)c1cn([C@H]2C[C@H](O)[C@@H](CO)O2)c(=O)[nH]c1=O (stereo partly specified) | 0.06 | 6.6 | 4.5 | > 150 | 11.1 | > 150 | > 300
3 | [N-]=[N+]=NC(CBr)c1cn([C@H]2C[C@H](O)[C@@H](CO)O2)c(=O)[nH]c1=O (stereo partly specified) | 6.4 | 2.9 | 4 | > 130 | 9.3 | > 130 | 91
4 | CC(N)c1cn([C@H]2C[C@H](O)[C@@H](CO)O2)c(=O)[nH]c1=O (stereo partly specified) | > 100 | > 100 | > 250 | > 125 | 44.6 | > 125 | > 250
5 | Nc1nc2c(ncn2COCCO)c(=O)[nH]1 [ACYCLOVIR] | 0.04 | 0.09 | – | – | 2.9 | > 440 | > 440

Second part, led by results:

Row | EC50 [1] [µM] | EC50 [3] [µM] | EC50 [4] [µM] | EC50 [6] [µM] | EC50 (Raji) [µM] | SMILES | IC50 (Homo sapiens [2]) [µM] | IC50 (Homo sapiens [5]) [µM]
6 | 0.02 | 2.21 | 0.01 | 24.8 | – | O=c1[nH]c(=O)n([C@H]2C[C@H](O)[C@@H](CO)O2)cc1/C=C/I | 86 | 4.4
7 | 1.7 | 1 | > 87 | 5.9 | – | COC(C)c1cn([C@H]2C[C@H](O)[C@@H](CO)O2)c(=O)[nH]c1=O (stereo partly specified) | > 175 | 330
8 | > 170 | > 170 | > 67 | > 170 | – | CC(N=[N+]=[N-])c1cn([C@H]2C[C@H](O)[C@@H](CO)O2)c(=O)[nH]c1=O (stereo partly specified) | > 170 | 81
9 | 0.6 | 1.5 | 66.4 | 0.9 | 12.1 | CCc1cn([C@H]2C[C@H](O)[C@@H](CO)O2)c(=O)[nH]c1=O [EDOXUDINE] | > 195 | 115
10 | – | – | – | 0.5 | – | Nc1nc2c(ncn2COC(CO)CO)c(=O)[nH]1 [GANCICLOVIR] | > 390 | 168
